Results taken from ChEMBL document CHEMBL1137076, “New arylpiperazine 5-HT(1A) receptor ligands containing the pyrimido[2,1-f]purine fragment: synthesis, in vitro, and in vivo pharmacological evaluation” (J Med Chem, 2004).

Assays:
D(2) dopamine receptor = D(2) dopamine receptor (Rattus norvegicus, UniProt P61169); assay: Ability to bind to Dopamine receptor D2 in vitro in rat sriatal membranes using [3H]spiperone radioligand; assay type: cell membranes
Summary of the method: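 Rat striatal membranes with [3H]spiperone; ketanserin 50 nM in buffer to block 5-HT2A binding; nonspecific binding with (±)-butaclamol 5 μM; 50 mM potassium phosphate pH 7.4; 37 °C, 30 min; vacuum filtration onto glass fiber, scintillation counting. Ki via Cheng-Prusoff from ≥3 experiments, 10 concentrations in triplicate.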

[1] = target: 5-hydroxytryptamine receptor 1A (Rattus norvegicus) (UniProt P19327); assay: Ability inhibit symptoms induced by 8-OH-DPAT was regarded as postsynaptic 5-HT1A receptor antagonistic activity; Antagonist; details: filed as antagonist
[2] = target: T1, Adrenergic receptor alpha-1 (Rattus norvegicus, UniProt P15823+P23944+P43140); assay: Ability to bind to alpha-1 adrenergic receptor in vitro in cortex of the rat brain using [3H]prazosin radioligand; assay type: tissue-based
T1 sequence (P15823 whole entry): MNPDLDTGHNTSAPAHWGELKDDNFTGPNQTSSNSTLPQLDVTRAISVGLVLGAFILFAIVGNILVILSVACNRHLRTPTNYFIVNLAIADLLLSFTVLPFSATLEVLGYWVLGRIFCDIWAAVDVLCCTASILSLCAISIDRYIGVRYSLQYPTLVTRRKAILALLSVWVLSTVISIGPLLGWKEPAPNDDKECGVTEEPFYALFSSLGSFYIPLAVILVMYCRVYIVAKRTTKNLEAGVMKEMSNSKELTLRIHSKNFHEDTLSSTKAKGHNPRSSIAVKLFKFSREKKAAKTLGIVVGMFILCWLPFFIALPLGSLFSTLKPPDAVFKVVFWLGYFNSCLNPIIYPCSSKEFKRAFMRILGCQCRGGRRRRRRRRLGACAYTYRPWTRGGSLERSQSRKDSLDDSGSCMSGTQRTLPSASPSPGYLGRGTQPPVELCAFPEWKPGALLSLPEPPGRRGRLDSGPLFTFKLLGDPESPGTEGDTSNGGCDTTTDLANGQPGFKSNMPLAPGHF
T1 sequence (P23944 whole entry): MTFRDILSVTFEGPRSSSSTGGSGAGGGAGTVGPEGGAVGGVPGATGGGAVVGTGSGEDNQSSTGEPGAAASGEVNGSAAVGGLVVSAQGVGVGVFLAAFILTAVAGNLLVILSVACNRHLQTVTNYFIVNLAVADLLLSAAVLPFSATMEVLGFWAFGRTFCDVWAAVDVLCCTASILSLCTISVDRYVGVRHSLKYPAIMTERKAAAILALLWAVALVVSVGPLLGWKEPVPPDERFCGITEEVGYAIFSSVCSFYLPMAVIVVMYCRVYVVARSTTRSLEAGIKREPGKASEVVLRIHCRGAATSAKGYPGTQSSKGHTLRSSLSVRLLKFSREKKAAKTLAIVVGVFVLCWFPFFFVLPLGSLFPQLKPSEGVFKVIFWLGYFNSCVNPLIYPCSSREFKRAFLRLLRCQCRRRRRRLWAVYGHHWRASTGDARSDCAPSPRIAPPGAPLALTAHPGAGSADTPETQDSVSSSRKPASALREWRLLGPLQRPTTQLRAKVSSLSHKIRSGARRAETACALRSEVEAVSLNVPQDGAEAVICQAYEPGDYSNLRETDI
T1 sequence (P43140 whole entry): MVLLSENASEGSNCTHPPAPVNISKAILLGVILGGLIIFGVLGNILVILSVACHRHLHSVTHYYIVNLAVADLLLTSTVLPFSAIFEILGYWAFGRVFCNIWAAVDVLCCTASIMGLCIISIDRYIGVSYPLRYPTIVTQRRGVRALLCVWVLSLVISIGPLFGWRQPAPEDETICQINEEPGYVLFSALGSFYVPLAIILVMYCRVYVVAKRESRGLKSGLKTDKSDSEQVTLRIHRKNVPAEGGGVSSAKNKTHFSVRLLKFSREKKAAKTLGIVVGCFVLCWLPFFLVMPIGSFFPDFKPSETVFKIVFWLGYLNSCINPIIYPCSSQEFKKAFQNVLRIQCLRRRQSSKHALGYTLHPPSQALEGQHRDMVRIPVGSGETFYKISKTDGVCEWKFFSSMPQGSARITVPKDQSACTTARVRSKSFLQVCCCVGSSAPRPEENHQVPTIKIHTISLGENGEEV
Summary of the method: (§1)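 Competition binding in rat brain tissue: hippocampus with [3H]-8-OH-DPAT (5-HT1A); cortex with [3H]-ketanserin (5-HT2A) or [3H]-prazosin (α1). Ki from at least three experiments using 10–14 concentrations (10⁻¹⁰–10⁻⁵ M), each in triplicate.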

[3] = target: 5-hydroxytryptamine receptor 2A (Rattus norvegicus, UniProt P14842); assay: Ability to bind to central serotonin 5-hydroxytryptamine 2A receptor in vitro in cortex of the rat brain using [3H]ketanserin radioligand; assay type: tissue-based; summary of the method: as §1
Sequence of 5-hydroxytryptamine receptor 2A (P14842 whole entry): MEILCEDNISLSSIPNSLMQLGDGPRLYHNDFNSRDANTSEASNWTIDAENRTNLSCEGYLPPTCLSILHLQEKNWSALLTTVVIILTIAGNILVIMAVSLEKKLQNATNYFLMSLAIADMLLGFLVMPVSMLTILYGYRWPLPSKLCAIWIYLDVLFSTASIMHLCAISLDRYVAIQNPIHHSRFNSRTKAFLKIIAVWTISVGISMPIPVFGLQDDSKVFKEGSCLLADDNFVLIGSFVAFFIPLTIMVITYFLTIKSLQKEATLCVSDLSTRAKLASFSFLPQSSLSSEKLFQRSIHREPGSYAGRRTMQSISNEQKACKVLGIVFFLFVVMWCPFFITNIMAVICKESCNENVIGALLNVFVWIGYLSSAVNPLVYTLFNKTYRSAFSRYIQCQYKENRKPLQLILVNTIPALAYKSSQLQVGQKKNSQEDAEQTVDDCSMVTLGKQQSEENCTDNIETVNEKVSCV

[4] = target: T2, 5-hydroxytryptamine receptor 1A (Rattus norvegicus, UniProt P19327); assay: Ability to bind to central serotonin 5-hydroxytryptamine 1A receptor in vitro in hippocampus of the rat brain using [3H]8-OH-DPAT radioligand; assay type: tissue-based; summary of the method: as §1
T2 sequence (P19327 whole entry): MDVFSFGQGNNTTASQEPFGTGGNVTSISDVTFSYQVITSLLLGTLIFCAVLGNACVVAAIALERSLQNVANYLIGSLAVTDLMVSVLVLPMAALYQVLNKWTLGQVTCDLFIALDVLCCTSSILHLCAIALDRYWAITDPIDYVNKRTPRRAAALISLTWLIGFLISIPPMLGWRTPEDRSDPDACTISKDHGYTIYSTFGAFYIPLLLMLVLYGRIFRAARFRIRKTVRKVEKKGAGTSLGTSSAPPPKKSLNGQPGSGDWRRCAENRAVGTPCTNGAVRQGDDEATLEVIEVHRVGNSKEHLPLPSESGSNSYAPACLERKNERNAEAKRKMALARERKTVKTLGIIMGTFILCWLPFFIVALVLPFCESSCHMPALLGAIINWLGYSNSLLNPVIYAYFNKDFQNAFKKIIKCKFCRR

[5] = target: T3, 5-hydroxytryptamine receptor 1A (Mus musculus) (UniProt Q64264); assay: The hypothermia produced in mice was regarded as a measure of presynaptic 5-HT1A receptor agonistic activity; Agonist; assay type: functional; details: filed as agonist
T3 sequence (whole entry): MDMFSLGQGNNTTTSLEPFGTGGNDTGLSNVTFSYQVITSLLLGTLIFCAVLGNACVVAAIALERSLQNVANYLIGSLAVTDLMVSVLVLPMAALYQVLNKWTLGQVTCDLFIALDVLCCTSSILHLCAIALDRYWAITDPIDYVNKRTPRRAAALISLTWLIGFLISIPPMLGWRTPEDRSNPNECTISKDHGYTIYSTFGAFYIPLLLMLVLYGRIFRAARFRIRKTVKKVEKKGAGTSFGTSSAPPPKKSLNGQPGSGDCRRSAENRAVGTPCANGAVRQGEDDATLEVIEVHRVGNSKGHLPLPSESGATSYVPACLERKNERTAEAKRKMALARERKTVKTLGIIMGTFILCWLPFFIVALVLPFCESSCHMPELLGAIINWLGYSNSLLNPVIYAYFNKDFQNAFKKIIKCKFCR

[6] = target: 5-hydroxytryptamine receptor 2A (Mus musculus) (UniProt P35363); assay: The ability to antagonize head twitches in mice, observed after administration of (+/-)- DOI, was used to evaluate 5-HT2A receptor antagonistic property; Antagonist; assay type: functional, organism-based; details: filed as antagonist
Sequence of 5-hydroxytryptamine receptor 2A (Mus musculus) (P35363 whole entry): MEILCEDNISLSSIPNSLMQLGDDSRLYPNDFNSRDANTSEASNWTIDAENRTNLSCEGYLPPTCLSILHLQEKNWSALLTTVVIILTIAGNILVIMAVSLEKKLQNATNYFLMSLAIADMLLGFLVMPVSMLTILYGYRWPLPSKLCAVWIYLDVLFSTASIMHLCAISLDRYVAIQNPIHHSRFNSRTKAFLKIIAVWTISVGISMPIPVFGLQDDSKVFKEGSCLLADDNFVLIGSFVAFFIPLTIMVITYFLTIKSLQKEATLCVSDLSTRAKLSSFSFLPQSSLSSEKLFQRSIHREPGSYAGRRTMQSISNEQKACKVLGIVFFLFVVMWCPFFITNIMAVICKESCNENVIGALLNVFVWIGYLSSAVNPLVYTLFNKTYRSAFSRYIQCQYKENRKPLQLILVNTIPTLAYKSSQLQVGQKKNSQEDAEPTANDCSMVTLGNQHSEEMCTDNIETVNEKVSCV
Summary of the method: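 Male Albino Swiss mice habituated 20 min in glass cages; compounds ip (1% Tween 80) 60 min before (±)-DOI 2.5 mg/kg; head twitches counted for 20 min after DOI. ID50 by Litchfield-Wilcoxon.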

Rattus norvegicus [7] = assay: Effect of compound administered 60 min before the test in the forced swimming test in Rat (8 rats per group) at 30 mg/kg; assay type: functional
Summary of the method: (§2)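 Male Wistar rats, n=8/group; forced swim per Porsolt: 15 min pretest in cylinders with 15 cm water at 25 °C, retest 24 h later; total immobility over 5 min. Drug ip 60 min before test; imipramine in saline, test compound suspended in 1% Tween 80; Dunnett test vs vehicle.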

Rattus norvegicus [8] = assay: Effect of compound administered 60 min before the test in the forced swimming test in Rat (8 rats per group) at 40 mg/kg; assay type: functional; summary of the method: as §2
Rattus norvegicus [9] = assay: Effect of compound administered 60 min before the test in the forced swimming test in Rat (8 rats per group) at 20 mg/kg; assay type: functional; summary of the method: as §2

Sequence of D(2) dopamine receptor (P61169 whole entry): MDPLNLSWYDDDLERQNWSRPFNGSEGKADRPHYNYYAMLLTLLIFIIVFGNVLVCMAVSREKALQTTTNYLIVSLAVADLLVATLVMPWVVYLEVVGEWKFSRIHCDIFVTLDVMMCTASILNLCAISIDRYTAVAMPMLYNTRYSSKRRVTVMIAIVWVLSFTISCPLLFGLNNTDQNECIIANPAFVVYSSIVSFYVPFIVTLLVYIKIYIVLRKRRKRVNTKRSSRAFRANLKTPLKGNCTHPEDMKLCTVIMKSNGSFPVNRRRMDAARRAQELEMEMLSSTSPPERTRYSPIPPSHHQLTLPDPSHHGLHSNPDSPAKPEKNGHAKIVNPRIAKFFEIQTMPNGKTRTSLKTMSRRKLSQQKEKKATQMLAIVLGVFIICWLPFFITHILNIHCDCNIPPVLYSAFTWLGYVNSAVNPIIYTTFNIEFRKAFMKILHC

| Structure (SMILES) | Ki (D(2) dopamine receptor) | Functional profile [1] | Ki [2] | Ki [3] | Ki [4] | Functional profile [5] | Functional profile [6] | Effect (Rattus norvegicus [7]) | Immobility time (Rattus norvegicus [7]) | Effect (Rattus norvegicus [8]) | Immobility time (Rattus norvegicus [8]) | Effect (Rattus norvegicus [9]) | Immobility time (Rattus norvegicus [9]) |
| --- | --- | --- | --- | --- | --- | --- | --- | --- | --- | --- | --- | --- | --- |
| COc1ccccc1N1CCN(CCCNc2ccn3c(n2)nc2c3c(=O)n(C)c(=O)n2C)CC1 | 1170 nM | Antagonist | 33 nM | 835 nM | 34 nM |  |  |  |  |  |  |  |  |
| Cn1c(=O)c2c(nc3nc(NCCCN4CCN(c5cccc(Cl)c5)CC4)ccn32)n(C)c1=O | 94 nM | Antagonist | 21 nM | 56 nM | 46 nM | Agonist | Antagonist |  |  |  |  |  |  |
| Cn1c(=O)c2c(nc3nc(NCCN4CCN(c5cccc(Cl)c5)CC4)c(Br)cn32)n(C)c1=O | 165 nM | Antagonist |  | 64 nM | 68 nM |  | Antagonist |  |  |  |  |  |  |
| Cn1c(=O)c2c(nc3n2CCCN3CCCCN2CCN(c3ccccc3)CC2)n(C)c1=O |  |  |  | 243 nM | 2.1 nM |  |  |  |  |  |  |  |  |
| COc1ccccc1N1CCN(CCNc2nc3nc4c(c(=O)n(C)c(=O)n4C)n3cc2Br)CC1 | 226 nM | Antagonist | 62 nM | 86 nM | 62 nM | Agonist |  |  |  |  |  |  |  |
| COc1ccccc1N1CCN(CCCn2c(=O)ccn3c4c(=O)n(C)c(=O)n(C)c4nc23)CC1 |  |  |  | 3880 nM | 10.4 nM |  |  |  |  |  |  |  |  |
| CN(C)CCCN1c2ccccc2CCc2ccccc21 [IMIPRAMINE] |  |  |  |  |  |  |  | 63.3% | 120.4 s | 52.7% | 99.7 s | 81.9% | 155 s |
| Cn1c(=O)c2c(nc3nc(NCCN4CCN(c5cccc(Cl)c5)CC4)ccn32)n(C)c1=O | 182 nM | Antagonist | 29 nM | 234 nM | 23 nM | Agonist |  |  |  |  |  |  |  |
